High-throughput results from PubChem.
The list is not random: actives were taken first. Their share in the collection is about 3.9%.
TAAR1 antag – antagonists of human TAAR1. Q96RJ0. CHO RD-HGA16 TAAR1, Fluo-8 calcium fluorescence, antagonist. inhibition, % at 3 µM. actives 1.5% (n = 360,000). AID 624466;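 active = inhibition above a per-plate cutoff, the mean inhibition of test compounds on that plate plus 3 SD, cut at about 49% in these data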
Target sequence (Q96RJ0 whole entry, looked up): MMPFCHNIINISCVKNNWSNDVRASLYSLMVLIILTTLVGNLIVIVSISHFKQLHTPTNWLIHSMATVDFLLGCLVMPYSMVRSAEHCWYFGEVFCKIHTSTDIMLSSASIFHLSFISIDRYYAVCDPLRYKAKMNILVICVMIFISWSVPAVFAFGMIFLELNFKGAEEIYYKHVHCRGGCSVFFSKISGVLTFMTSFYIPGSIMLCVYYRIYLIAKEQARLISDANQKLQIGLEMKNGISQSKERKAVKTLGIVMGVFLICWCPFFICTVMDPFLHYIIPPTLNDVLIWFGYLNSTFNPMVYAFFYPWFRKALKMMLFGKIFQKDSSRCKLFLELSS
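Material: RD-HGA16 CHO cells with stable hTAAR1 and Gα16; Dosing: single nominal final test compound concentration of 3 µM; Schedule: seeding 17-24 h prior, 75-min 37 °C, 30-min RT dye loading; Detection: kinetic Fluo-8 calcium fluorescence measurement; Measure: % inhibition from peak post-agonist over basal fluorescence ratio; Benchmarks: vehicle and agonist controls.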
CHRM1 PAM – potentiates human M1 receptor response to acetylcholine. CHO-K1 hM1, Fluo-8 calcium fluorescence, ACh EC20; 0% = ACh EC20, 100% = maximal ACh. activation, % at 3 µM. actives 0.088% (n = 360,000). AID 588819; in the data active = activation above about 19%, passing the limit was not always enough
m5-HT2A agonist – mouse HTR2A agonism via beta-arrestin recruitment | actives 0.66% (n = 360,000) | CHO-K1 mHTR2A beta-arrestin complementation, luminescence; percent of 30 µM serotonin response | activation, % at 7.6 µM | P35363;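 active = activation above a run cutoff, the mean activation of all tested compounds plus 3 SD, cut at about 14% in these data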
CHRM1 agonist – human M1 muscarinic receptor agonism; P11229; CHO-K1 hM1, Fluo-8 calcium fluorescence, agonist mode; 0% DMSO, 100% acetylcholine EC100; activation, % at 3 µM; actives 0.33% (n = 360,000);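 active = activation above the run's mean compound activation plus 3 SD, cut at about 16% in these data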;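 note: peak over basal fluorescence ratio within a 140 s kinetic read after compound addition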
CHRM1 antagonist – blocks human M1 muscarinic receptor; AID 588852; inhibition, % at 3 µM; CHO-K1 hM1, Fluo-8 calcium fluorescence, ACh EC80 antagonist; actives 1.3% (n = 360,000);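 active = percent inhibition above its own plate's cutoff, namely the mean of that plate's compound wells plus 3 SD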;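 note: peak over basal fluorescence ratio during 140 s after agonist addition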
TAAR1 agonist – agonists of human TAAR1; actives 0.99% (n = 360,000); Q96RJ0; CHO RD-HGA16 TAAR1, Fluo-8 calcium fluorescence; vehicle wells 0%, saturating PEA agonist 100%; activation, % at 3 µM; AID 624467;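 active = activation above the mean activation of all test compounds in the run plus 3 SD, cut at about 38% in these data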
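System: CHO-derived RD-HGA16 cells with stable Gα16 and human TAAR1. Times: 17-24 h plating, Fluo-8 75 min 37 °C, 30 min RT. Measured by: calcium-sensitive Fluo-8 signal, excitation 470-495, emission 515-575 nm. Read-out basis: % activation relative to PEA EC100 response. Control set: DMSO and PEA EC100. Repeats: no replicates (n 1).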
A number is an active result; 0 = inactive; - = not tested or not shown.

SMILES	TAAR1 antag	CHRM1 PAM	m5-HT2A agonist	CHRM1 agonist	CHRM1 antagonist	TAAR1 agonist
CN1CCN(C(=O)/C(=C/c2ccccc2)c2ccccc2)CC1	0	0	0	0	98	0
COc1ccc(OC)c(NC(=O)c2ccc3c(c2)C(=O)N(CC2CCCO2)C3=O)c1 (stereo not drawn)	0	0	0	0	0	0
CCCN1CCCCC(NC(=O)c2ccc(F)c(F)c2)C1=O (stereo not drawn)	0	-	-	-	-	0
CCNC(=O)NC(=O)C(C)OC(=O)Cc1coc2cc3c(cc12)CCC3 (stereo not drawn)	0	0	0	0	0	0
Brc1ccc(C2=NC(Cc3ccccc3)CO2)cc1 (stereo not drawn)	0	0	0	0	0	0
CC(Oc1ccccc1)C(=O)N1CCN(c2ncccn2)CC1 (stereo not drawn)	0	0	0	0	0	0
CCN1CCN(c2ccc(NC(=O)c3cccc(F)c3)cc2Cl)CC1	0	0	0	0	54	0
Cc1cccc(N2CCN(C(=O)c3cccc(NC4=NC5CS(=O)(=O)CC5S4)c3)CC2)c1C (stereo not drawn)	0	0	0	0	0	0
CC(C)CNC(=S)NC(=O)c1csc([N+](=O)[O-])c1	0	0	0	0	0	0
O=[N+]([O-])c1ccc(-c2ccc(/C=N/Nc3nc(NCc4ccccc4)nc(N4CCOCC4)n3)o2)cc1	0	0	0	0	26	0
CCOC(=O)N1CCN(C(=O)c2ccc3c(=O)n(CCOC)c(=O)[nH]c3c2)CC1	0	0	0	0	28.5	0
CCOC(=O)C1CCN(Cc2cnc(Oc3ccc(OC)cc3)s2)CC1	0	0	22	0	0	0
OC[C@@H]1CN(Cc2cccc(C(F)(F)F)c2)C[C@H](n2cnc3c(NCc4ccc(F)cc4)ncnc32)O1	0	0	0	0	0	0
Cc1cccc2c1N(CCCOc1ccccc1)C(=O)C2=O	0	0	0	20	0	0
CCN(CC)CCN(C)Cc1nc(C(c2ccccc2)c2ccccc2)no1	0	0	0	0	75	0
CCCN1C[C@@H](C)[C@@H](OC)CN(C)C(=O)c2ccc(NC(=O)c3cccc(F)c3)cc2OC[C@H]1C	0	-	0	-	-	0
O=C(COc1cccc(NC(=O)c2ccccc2)c1)c1ccc(F)cc1	0	0	0	0	0	0
C/C(=N\NC(N)=S)c1ccc(-n2ccnc2)cc1	0	29	0	0	0	0
Cc1cc(C)n2nc(C(=O)NNC(=O)c3ccccc3)nc2n1	0	0	0	0	0	0
COC(=O)c1cc2c(c3c4cc(OC)ccc4n(S(=O)(=O)c4ccc(OC)cc4)c13)C(=O)N(Cc1ccco1)C2	0	-	-	-	-	0
Cn1c2ccccc2c2cc(/C=N/NC(=O)c3cc(O)cc(O)c3)ccc21	0	0	0	0	0	0
COc1cc(Cl)c(C)cc1NC(=O)CC1SC(N2CCOCC2)=NC1=O (stereo not drawn)	0	0	0	0	0	0
CN(c1ccccc1)S(=O)(=O)c1cccc(NC(=O)c2ccc(Cl)c([N+](=O)[O-])c2)c1	0	0	0	0	37	0
Cc1ccc(-n2c(CNc3ccc(F)cc3)nnc2SCC(=O)O)cc1	0	0	0	0	0	0
Clc1ccc(C(CCN2CCCC2)Cc2ccccc2)cc1 (stereo not drawn)	0	0	0	0	84	0
SMILES	TAAR1 antag	CHRM1 PAM	m5-HT2A agonist	CHRM1 agonist	CHRM1 antagonist	TAAR1 agonist
CCn1nnnc1NCc1ccc(N2CCCC2)cc1	0	0	0	0	89.4	0
CN(C)c1ccc(/C=C/c2nc3ccccc3c(=O)n2CCO)cc1	0	0	0	30.3	0	0
O=C(CCCN1C(=O)/C(=C/c2cccs2)SC1=S)Nc1cccc(O)c1	0	0	0	0	25	0
CC1(C(=O)Nc2ccc3[nH]ncc3c2)CCN1C(=O)Cc1ccc(-c2ccccc2)cc1 (stereo not drawn)	50	0	0	0	28	0
OC(CNCCNc1ncccc1C(F)(F)F)COc1ccc(F)cc1 (stereo not drawn)	0	0	0	40.4	0	0
CCCSc1nnc2n(-c3ccccc3OC)c(=O)c3c4c(sc3n12)CCC4	0	0	0	0	0	0
Cc1ccc(Cn2nnc(C(=O)Nc3cc(C)ccc3C)c2N)cc1	0	0	0	0	0	47.5
CCCCc1ccc(NC(=O)CSc2nc(=O)n(CCN(CC)CC)c3c2CCCC3)cc1	0	0	0	0	65.6	0
COCCN(CC(=O)Nc1cccc(C)c1C)C(=O)c1oc2c(Cl)cccc2c1C	0	0	0	0	0	0
COC(=O)c1ccc(/C=C/c2c(-c3ccsc3)sc3ccccc23)cc1	0	0	0	0	40	0
COCCSc1ccccc1C(=O)NCc1cccnc1	0	0	0	0	0	0
COc1ccccc1N(CC(=O)NCCSc1ccccc1)S(C)(=O)=O	0	0	0	0	0	0
O=C1c2ccccc2C2Cc3nnccc3CN12 (stereo not drawn)	0	-	-	-	-	0
Cc1ccc(NC(=O)c2nc[nH]c2C(=O)NCCCCCCNC(=O)c2[nH]cnc2C(=O)Nc2ccc(C)cc2)cc1	0	0	0	0	0	0
Cc1cc2nc3n(c2cc1C)CCCN3	0	0	0	0	34	0
CN1C(CC(=O)Nc2ccc(Cl)cc2Cl)c2ccccc2CC1(C)C (stereo not drawn)	0	0	0	0	34	0
CCOC(=O)CNC(=O)CSc1nnc(NC(=O)c2ccccc2Cl)s1	0	0	0	0	0	0
c1cc2c(cc1C1CCCCC1)c1c3n2CCCNC3CCC1 (stereo not drawn)	0	0	0	0	0	43
COc1cc(/C=N/Nc2nc3ccccc3[nH]2)cc(OC)c1O	0	0	0	0	0	0
CNC(=O)COc1ccc(Nc2nnc(-c3ccc(C)c(S(N)(=O)=O)c3)c3ccccc23)cc1	0	0	0	45	0	0
OCCC1CN(Cc2nc3ccccc3s2)CCN1CCc1ccccc1 (stereo not drawn)	0	0	0	0	0	0
COc1cc(/C=N/Nc2nc3ccccc3[nH]2)ccc1O	0	0	0	0	0	42
CC(C)n1c(CNC(=O)c2ccccc2F)nnc1SCC(=O)c1ccc(F)cc1	0	0	0	0	0	38.8
Nc1nc(Nc2ccc(Cl)cc2)c(NC=O)c(=O)[nH]1	0	0	0	0	0	0
Nc1nc(N)c2c(ccc3c2ccn3Cc2cccc([N+](=O)[O-])c2)n1	0	0	0	0	42.7	0
O=C1/C(=C\c2cccc(O)c2)SC(=S)N1Cc1ccccc1	0	0	0	0	0	0
O=C(Cc1ccccc1)Nc1nc2ccccc2[nH]1	0	0	0	0	0	0
